# Data from ChEMBL document CHEMBL3758165, “In vitro interactions between anidulafungin and nonsteroidal anti-inflammatory drugs on biofilms of Candida spp” (2016).
# Tests used:
# Type in all cases: functional
# Nakaseomyces glabratus [1] = assay: Antibiofilm activity against Candida glabrata 18a10 by two dimensional checkerboard dilution method
# In short: (§1)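 Biofilms grown on sterilized PVC disks: 1·10^6 cfu/ml Candida cells adhered for 1.5 h at 37 °C with shaking, washed with PBS, then matured 48 h at 37 °C in RPMI 1640 (MOPS, pH 7). Preformed biofilms were washed and exposed to drug, alone or in two-dimensional checkerboard combination, in RPMI 1640 for 24 h at 37 °C on a rocker.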
# Candida albicans [2] = assay: Antibiofilm activity against Candida albicans ATCC 10231 by two dimensional checkerboard dilution method; in short: as §1
# [3] = test system: Meyerozyma guilliermondii; assay: Antibiofilm activity against Candida guilliermondii a410 by two dimensional checkerboard dilution method; in short: as §1
# Candida albicans [4] = assay: Antibiofilm activity against Candida albicans ATCC 24433 by two dimensional checkerboard dilution method; in short: as §1
# [5] = test system: Meyerozyma guilliermondii; assay: Antibiofilm activity against Candida guilliermondii ATCC 6260 by two dimensional checkerboard dilution method; in short: as §1
# Candida albicans [6] = assay: Antibiofilm activity against Candida albicans 17a18 by two dimensional checkerboard dilution method; in short: as §1
# [7] = test system: Meyerozyma guilliermondii; assay: Antibiofilm activity against Candida guilliermondii a83 by two dimensional checkerboard dilution method; in short: as §1
# Candida albicans [8] = assay: Antibiofilm activity against Candida albicans ATCC 90028 assessed as fractional inhibitory concentration by two dimensional checkerboard dilution method in presence of anidulafungin
# In short: (§2)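 Biofilms grown on PVC disks: 1·10^6 cfu/ml in RPMI 1640 (MOPS, pH 7), 1.5 h adhesion at 37 °C with shaking, PBS wash, 48 h maturation at 37 °C. Preformed biofilms exposed 24 h at 37 °C to anidulafungin/NSAID checkerboard combinations in RPMI. XTT-menadione reduction read at 490 nm. SMIC = 50% metabolic reduction versus drug-free control. Triplicate runs on different days; FIC index calculated.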
# [9] = test system: Meyerozyma guilliermondii; assay: Potentiation of anidulafungin-induced antibiofilm activity against Candida guilliermondii a83 assessed as anidulafungin-fractional inhibitory concentration index by two dimensional checkerboard dilution method; in short: as §2
# [10] = test system: Meyerozyma guilliermondii; assay: Potentiation of anidulafungin-induced antibiofilm activity against Candida guilliermondii a410 at 0.1 uM to 100 mM after 48 hrs by XTT reduction assay relative to control; design: scale not given: the % may be the effect or the level left; in short: as §1
# Candida albicans [11] = assay: Potentiation of anidulafungin-induced antibiofilm activity against Candida albicans ATCC 90028 assessed as anidulafungin-fractional inhibitory concentration index by two dimensional checkerboard dilution method; in short: as §2
# [12] = test system: Meyerozyma guilliermondii; assay: Antibiofilm activity against Candida guilliermondii a410 by two dimensional checkerboard dilution method in presence of anidulafungin; in short: as §1
# Nakaseomyces glabratus [13] = assay: Potentiation of anidulafungin-induced antibiofilm activity against Candida glabrata ATCC 15126 at 0.1 uM to 100 mM after 48 hrs by XTT reduction assay relative to control; design: scale not given: the % may be the effect or the level left; in short: as §1
# Nakaseomyces glabratus [14] = assay: Antibiofilm activity against Candida glabrata 18a10 assessed as fractional inhibitory concentration by two dimensional checkerboard dilution method in presence of anidulafungin; in short: as §2
# Nakaseomyces glabratus [15] = assay: Antibiofilm activity against Candida glabrata 18a10 by two dimensional checkerboard dilution method in presence of anidulafungin; in short: as §1
# [16] = test system: Meyerozyma guilliermondii; assay: Antibiofilm activity against Candida guilliermondii ATCC 6260 by two dimensional checkerboard dilution method in presence of anidulafungin; in short: as §1
# Candida albicans [17] = assay: Antibiofilm activity against Candida albicans 17a18 by two dimensional checkerboard dilution method in presence of anidulafungin; in short: as §1
# [18] = test system: Meyerozyma guilliermondii; assay: Potentiation of anidulafungin-induced antibiofilm activity against Candida guilliermondii ATCC 6260 at 0.1 uM to 100 mM after 48 hrs by XTT reduction assay relative to control; design: scale not given: the % may be the effect or the level left; in short: as §1
# Nakaseomyces glabratus [19] = assay: Antibiofilm activity against Candida glabrata ATCC 15126 by two dimensional checkerboard dilution method in presence of anidulafungin; in short: as §1
# Candida albicans [20] = assay: Potentiation of anidulafungin-induced antibiofilm activity against Candida albicans ATCC 10231 at 0.1 uM to 100 mM after 48 hrs by XTT reduction assay relative to control; design: scale not given: the % may be the effect or the level left; in short: as §1
# Candida albicans [21] = assay: Potentiation of anidulafungin-induced antibiofilm activity against Candida albicans ATCC 10231 assessed as anidulafungin-fractional inhibitory concentration index by two dimensional checkerboard dilution method; in short: as §2
# Nakaseomyces glabratus [22] = assay: Antibiofilm activity against Candida glabrata 18a10 at 0.1 uM to 100 mM after 48 hrs by XTT reduction assay relative to control; design: scale not given: the % may be the effect or the level left; in short: as §1
# Nakaseomyces glabratus [23] = assay: Antibiofilm activity against Candida glabrata ATCC 15126 at 0.1 uM to 100 mM after 48 hrs by XTT reduction assay relative to control; design: scale not given: the % may be the effect or the level left; in short: as §1
# [24] = test system: Meyerozyma guilliermondii; assay: Potentiation of anidulafungin-induced antibiofilm activity against Candida guilliermondii ATCC 6260 assessed as anidulafungin-fractional inhibitory concentration index by two dimensional checkerboard dilution method; in short: as §2
# Nakaseomyces glabratus [25] = assay: Potentiation of anidulafungin-induced antibiofilm activity against Candida glabrata 18a10 at 0.1 uM to 100 mM after 48 hrs by XTT reduction assay relative to control; design: scale not given: the % may be the effect or the level left; in short: as §1
# Candida albicans [26] = assay: Potentiation of anidulafungin-induced antibiofilm activity against Candida albicans ATCC 90028 at 0.1 uM to 100 mM after 48 hrs by XTT reduction assay relative to control; design: scale not given: the % may be the effect or the level left; in short: as §1
# Candida albicans [27] = assay: Potentiation of anidulafungin-induced antibiofilm activity against Candida albicans 17a18 at 0.1 uM to 100 mM after 48 hrs by XTT reduction assay relative to control; design: scale not given: the % may be the effect or the level left; in short: as §1
# Candida albicans [28] = assay: Antibiofilm activity against Candida albicans 17a18 assessed as fractional inhibitory concentration by two dimensional checkerboard dilution method in presence of anidulafungin; in short: as §2
# Candida albicans [29] = assay: Antibiofilm activity against Candida albicans 17a18 at 0.1 uM to 100 mM after 48 hrs by XTT reduction assay relative to control; design: scale not given: the % may be the effect or the level left; in short: as §1
# [30] = test system: Meyerozyma guilliermondii; assay: Antibiofilm activity against Candida guilliermondii a410 assessed as fractional inhibitory concentration by two dimensional checkerboard dilution method in presence of anidulafungin; in short: as §2
# [31] = test system: Meyerozyma guilliermondii; assay: Antibiofilm activity against Candida guilliermondii a83 assessed as fractional inhibitory concentration by two dimensional checkerboard dilution method in presence of anidulafungin; in short: as §2
# Candida albicans [32] = assay: Antibiofilm activity against Candida albicans ATCC 90028 by two dimensional checkerboard dilution method in presence of anidulafungin; in short: as §1
# [33] = test system: Meyerozyma guilliermondii; assay: Antibiofilm activity against Candida guilliermondii a83 at 0.1 uM to 100 mM after 48 hrs by XTT reduction assay relative to control; design: scale not given: the % may be the effect or the level left; in short: as §1
# Nakaseomyces glabratus [34] = assay: Potentiation of anidulafungin-induced antibiofilm activity against Candida glabrata ATCC 15126 assessed as anidulafungin-fractional inhibitory concentration index by two dimensional checkerboard dilution method; in short: as §2
# Candida albicans [35] = assay: Potentiation of anidulafungin-induced antibiofilm activity against Candida albicans 17a18 assessed as anidulafungin-fractional inhibitory concentration index by two dimensional checkerboard dilution method; in short: as §2
# [36] = test system: Meyerozyma guilliermondii; assay: Potentiation of anidulafungin-induced antibiofilm activity against Candida guilliermondii a83 at 0.1 uM to 100 mM after 48 hrs by XTT reduction assay relative to control; design: scale not given: the % may be the effect or the level left; in short: as §1
# Candida albicans [37] = assay: Antibiofilm activity against Candida albicans ATCC 10231 assessed as fractional inhibitory concentration by two dimensional checkerboard dilution method in presence of anidulafungin; in short: as §2
# Nakaseomyces glabratus [38] = assay: Potentiation of anidulafungin-induced antibiofilm activity against Candida glabrata 18a10 assessed as anidulafungin-fractional inhibitory concentration index by two dimensional checkerboard dilution method; in short: as §2
# [39] = test system: Meyerozyma guilliermondii; assay: Antibiofilm activity against Candida guilliermondii ATCC 6260 assessed as fractional inhibitory concentration by two dimensional checkerboard dilution method in presence of anidulafungin; in short: as §2
MIC (Nakaseomyces glabratus [1]),MIC (Candida albicans [2]),MIC [3],MIC (Candida albicans [4]),MIC [5],MIC (Candida albicans [6]),MIC [7],MIC [12] [µM],MIC (Nakaseomyces glabratus [15]) [µM],MIC [16] [µM],MIC (Candida albicans [17]) [µM],MIC (Nakaseomyces glabratus [19]) [µM],Compound,Ratio (Candida albicans [8]),fractional inhibitory concentration index (FICI) [9],Activity [10] [%],fractional inhibitory concentration index (FICI) (Candida albicans [11]),Activity (Nakaseomyces glabratus [13]) [%],Ratio (Nakaseomyces glabratus [14]),Activity [18] [%],Activity (Candida albicans [20]) [%],other results
200 µM,200 µM,1000 µM,1000 µM,1000 µM,200 µM,200 µM,100,10,100,10,10,CC(=O)Oc1ccccc1C(=O)O [ASPIRIN],0.05,0.1,41.54,0.1,49.78,0.05,50.37,82.81,fractional inhibitory concentration index (FICI) (Candida albicans [21]): 0.1; Activity (Nakaseomyces glabratus [22]): 32.32%; Activity (Nakaseomyces glabratus [23]): 29.02%; fractional inhibitory concentration index (FICI) [24]: 0.15; Activity (Nakaseomyces glabratus [25]): 48.58%; Activity (Candida albicans [26]): 57.84%; Activity (Candida albicans [27]): 51.74%; Ratio (Candida albicans [28]): 0.05; Activity (Candida albicans [29]): 46.55%; Ratio [30]: 0.1; Ratio [31]: 0.05; MIC (Candida albicans [32]): 10 µM; Activity [33]: 46.22%; fractional inhibitory concentration index (FICI) (Nakaseomyces glabratus [34]): 0.1; fractional inhibitory concentration index (FICI) (Candida albicans [35]): 0.1; Activity [36]: 45.32%; Ratio (Candida albicans [37]): 0.05; fractional inhibitory concentration index (FICI) (Nakaseomyces glabratus [38]): 0.1; Ratio [39]: 0.1
100000 µM,100000 µM,100000 µM,100000 µM,100000 µM,100000 µM,100000 µM,40000,20000,40000,5000,20000,O=C([O-])Cc1ccccc1Nc1c(Cl)cccc1Cl.[Na+] [DICLOFENAC SODIUM],0.05,0.3,54.28,0.1,65.96,0.2,57.69,66.15,fractional inhibitory concentration index (FICI) (Candida albicans [21]): 0.1; Activity (Nakaseomyces glabratus [22]): 44.54%; Activity (Nakaseomyces glabratus [23]): 54.44%; fractional inhibitory concentration index (FICI) [24]: 0.45; Activity (Nakaseomyces glabratus [25]): 58.66%; Activity (Candida albicans [26]): 71.04%; Activity (Candida albicans [27]): 64.25%; Ratio (Candida albicans [28]): 0.05; Activity (Candida albicans [29]): 55.33%; Ratio [30]: 0.4; Ratio [31]: 0.2; MIC (Candida albicans [32]): 5000 µM; Activity [33]: 57.87%; fractional inhibitory concentration index (FICI) (Nakaseomyces glabratus [34]): 0.3; fractional inhibitory concentration index (FICI) (Candida albicans [35]): 0.1; Activity [36]: 55.64%; Ratio (Candida albicans [37]): 0.05; fractional inhibitory concentration index (FICI) (Nakaseomyces glabratus [38]): 0.3; Ratio [39]: 0.4
200 µM,1000 µM,200 µM,1000 µM,200 µM,1000 µM,200 µM,20,40,20,50,40,CC(C)Cc1ccc(C(C)C(=O)O)cc1 (centres undefined) [IBUPROFEN],0.1,0.25,51.31,0.3,57.46,0.2,53.32,59.51,fractional inhibitory concentration index (FICI) (Candida albicans [21]): 0.25; Activity (Nakaseomyces glabratus [22]): 53.44%; Activity (Nakaseomyces glabratus [23]): 57.23%; fractional inhibitory concentration index (FICI) [24]: 0.3; Activity (Nakaseomyces glabratus [25]): 62.33%; Activity (Candida albicans [26]): 61.43%; Activity (Candida albicans [27]): 64.22%; Ratio (Candida albicans [28]): 0.05; Activity (Candida albicans [29]): 24.51%; Ratio [30]: 0.1; Ratio [31]: 0.2; MIC (Candida albicans [32]): 1000 µM; Activity [33]: 56.78%; fractional inhibitory concentration index (FICI) (Nakaseomyces glabratus [34]): 0.25; fractional inhibitory concentration index (FICI) (Candida albicans [35]): 0.25; Activity [36]: 52.11%; Ratio (Candida albicans [37]): 0.05; fractional inhibitory concentration index (FICI) (Nakaseomyces glabratus [38]): 0.25; Ratio [39]: 0.1

Compound,MIC (Nakaseomyces glabratus [1]),MIC (Candida albicans [2]),MIC [3],MIC (Candida albicans [4]),MIC [5],MIC (Candida albicans [6]),MIC [7],MIC [12] [µM],MIC (Nakaseomyces glabratus [15]) [µM],MIC [16] [µM],MIC (Candida albicans [17]) [µM],MIC (Nakaseomyces glabratus [19]) [µM],Ratio (Candida albicans [8]),fractional inhibitory concentration index (FICI) [9],Activity [10] [%],fractional inhibitory concentration index (FICI) (Candida albicans [11]),Activity (Nakaseomyces glabratus [13]) [%],Ratio (Nakaseomyces glabratus [14]),Activity [18] [%],Activity (Candida albicans [20]) [%],other results
CCCCCOc1ccc(-c2ccc(-c3ccc(C(=O)N[C@@H]4C[C@@H](O)[C@@H](O)NC(=O)[C@@H]5[C@@H](O)[C@@H](C)CN5C(=O)[C@H]([C@@H](C)O)NC(=O)[C@H]([C@H](O)[C@@H](O)c5ccc(O)cc5)NC(=O)[C@@H]5C[C@@H](O)CN5C(=O)[C@H]([C@H](C)O)NC4=O)cc3)cc2)cc1,2 µg/mL,2 µg/mL,2 µg/mL,2 µg/mL,2 µg/mL,2 µg/mL,2 µg/mL,–,–,–,–,–,–,–,–,–,–,–,–,–,–
